Only some compounds are listed: those with a hit (about 2.4% of all), similar ones and a draw of the others.
MPTP inh: permeability transition pore inhibition | inhibition, % at 10 µM | hit rate 1.4% among 360,000 | isolated mouse mitochondria, Ca2+ swelling absorbance, 30 min;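 active = inhibition of 50% or more, scaled per plate between neutral and stimulator controls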;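 also: 0% = DMSO wells given calcium and 100% = 1 mM EGTA wells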
aDG glyco act: alpha-DG glycosylation activation | Pro5-aDG cells, alpha-DG glycosylation AlphaScreen (IIH6); 0% Pro5, 100% B10-LARGE cell signal | activation, % at 10 µM | hit rate 0.22% among 360,000;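 active = activation of at least 8% versus controls, or a plate z-score of at least 8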;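 also: Pro5 are CHO cells carrying HIG-tagged alpha-DG that lacks glycosylation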
NR2E3 ag-1: human photoreceptor-specific nuclear receptor agonism | CHO-S Gal4-NCOR/VP16-NR2E3 two-hybrid, luciferase | AID 602229 | hit rate 0.35% among 360,000 | inhibition of corepressor binding, % at 3.98 µM;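 active = inhibition above the mean of all tested compounds plus 3 SD, cut at about 70% in these data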;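 also: 0% = DMSO with NR2E3 transfected cells and 100% = cells lacking NR2E3 construct; higher means lower luciferase signal from less NR2E3 corepressor binding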
Target sequence (Q9Y5X4 whole entry, looked up, the tested form may be a part): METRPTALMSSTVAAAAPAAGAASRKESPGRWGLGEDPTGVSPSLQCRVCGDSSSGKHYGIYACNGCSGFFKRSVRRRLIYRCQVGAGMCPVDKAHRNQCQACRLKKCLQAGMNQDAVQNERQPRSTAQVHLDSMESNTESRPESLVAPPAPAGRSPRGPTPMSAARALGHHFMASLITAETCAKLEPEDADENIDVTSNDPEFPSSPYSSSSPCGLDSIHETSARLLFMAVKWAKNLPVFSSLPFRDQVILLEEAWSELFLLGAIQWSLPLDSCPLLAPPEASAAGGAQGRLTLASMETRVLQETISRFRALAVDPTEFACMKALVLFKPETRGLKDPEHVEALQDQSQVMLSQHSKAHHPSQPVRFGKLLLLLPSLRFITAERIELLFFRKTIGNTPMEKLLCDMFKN
697 NFkB inh: inhibitors of the PMA/ionomycin-induced NF-kB reporter in 697 B cells. AID 435022. hit rate 0.33% among 330,000. inhibition, % at 4 µM. 697 B-cell NF-kB luciferase reporter, 16 h; in the data active = inhibition above about 35%
NR2E3 ag-2: activates human photoreceptor nuclear receptor NR2E3 | hit rate 0.12% among 320,000 | GST-NR2E3/biotin-RetCOR TR-FRET, 1536-well | inhibition of corepressor binding, % at 4.78 µM | Q9Y5X4;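 active = percent inhibition above the cutoff of mean plus 3 SD of all tested compounds, set per screening campaign, cut at about 20% in these data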;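 also: 0% = DMSO wells and 100% = biotin wells as full block of FRET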
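Test system – NR2E3–RetCOR corepressor complex · Quantity – NR2E3 fusion 1.35 nM · Buffer or medium – Tris pH 7.5 · Incubation – Compound–protein incubation for 5 h at 4 °C · Technique – TR-FRET, Eu(K)-anti-GST donor, streptavidin-D2 acceptor, ex 340, em 617/671 nm · Evaluation – percent inhibition of 671/617 nm emission ratio versus biotin and DMSO controls · Plate – 1536-well format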
Jurkat NFkB inh: inhibitors of the PMA/ionomycin-induced NF-kB reporter in Jurkat cells; AID 435003; inhibition, % at 4 µM; hit rate 0.53% among 330,000; PMA/ionomycin-induced NF-kB luciferase reporter, luminescence; in the data active = inhibition above about 50%
Jurkat NFkB conf: lowers PMA/ionomycin-induced NF-kB signal in Jurkat cells; Jurkat NF-kB luciferase, 16 h; inhibition, % at 4 µM; AID 435020; shares compounds with Jurkat NFkB inh; hit rate 27% among 2,700;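 active = inhibition reaching about 45% at 4 µM in either replicate, limit read from the data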;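 also: plate controls were PMA/ionomycin stimulated DMSO wells for no effect and unstimulated DMSO wells for full effect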
697 NFkB conf: inhibitors of the PMA/ionomycin-induced NF-kB reporter in 697 B cells, retest; 697 B-cell NF-kB luciferase, 16 h; shares compounds with 697 NFkB inh; inhibition, % at 4 µM; AID 449746; hit rate 35% among 2,000; in the data active = inhibition mostly above about 28%, no sharp cut-off; inactive = mostly below about 22%
An asterisk follows results filed as active; i = inactive; · = no result shown.

SMILES	MPTP inh	aDG glyco act	NR2E3 ag-1	697 NFkB inh	NR2E3 ag-2	Jurkat NFkB inh	Jurkat NFkB conf	697 NFkB conf
CSc1ccc(CN(C)CC(=O)NCCc2ccccc2)cc1	0	0	-31	-1	3	4	·	·
Clc1ccc(-c2cn3ccccc3n2)cc1	0	0	-153	-290	3	-177	-114	-248
COc1ccc(-c2csc(Nc3ccccn3)n2)cc1OC	0	0	-149	-265	1	-178	-102	-93
Cc1nc2ccccc2n1CC(=O)NN	2	0	-1	12	2	3	·	·
Cc1oc(-c2cccc(Cl)c2)nc1CSc1nc2c(c(=O)[nH]1)CCC2	-1	0	-10	15	-1	13	·	·
COc1ccc(-c2c(C)nc3c(-c4ccsc4)cnn3c2N)cc1	4	0	-73	-252	2	-196	-76	-165
C/C(=N\OC(=O)NC(C)C)c1sc(-c2ccc(Cl)cc2)nc1C	-1	1	-97	-138	-1	-131	·	·
O=C(NC1CC1)C1CC(=O)N(c2cccc(Cl)c2)C1 (stereo not given)	-1	0	-10	-1	-1	-11	·	·
CSCCC(NC(=O)c1cccc(C)c1)C(=O)OCN1C(=O)c2ccccc2C1=O (stereo not given)	-1	0	-17	4	-2	-5	·	·
COC(=O)[C@H]1C[C@H](OC(=O)NC2CC2)[C@@]2(O)CN(S(=O)(=O)c3ccc(C)cc3)CC2[C@H]1C(=O)OC (stereo not given in full)	0	0	-8	·	·	·	·	·
COc1ccc(-c2csc(N3C(=N)SCC3=O)n2)cc1	0	0	-96	-378	1	-104	·	-313
CN(C)Cc1ccc(CNC(=O)COc2ccc3ccccc3c2)cc1	1	0	-26	-10	-1	-13	·	·
O=c1c2ccccc2oc2cc(-c3ccc(CN4CCOCC4)cc3)ccc12	4	0	-92	-223	4	-151	-67	·
CN(C)c1ccc(N=Nc2ccccc2Br)cc1	1	0	-134	-279	-1	-132	·	-379
Cn1cccc1/C=C1\CCc2ccccc2C1=O	2	0	-121	-400	3	-162	-2	-57
CCCCc1ccc(NC(=S)NCCO)cc1	2	0	-3	5	3	-7	·	·
Cc1ccc(Nc2nc3ccccc3s2)cc1	2	0	-158	-288	-2	-153	-124	-265
CCc1cc2c(=O)c(-c3ccc4c(c3)OCCO4)coc2cc1OC(=O)c1ccco1	49	0	-97	-360	-3	-223	-129	-407
Cc1ccc2oc3ccccc3c(=O)c2c1	0	0	-30	·	·	·	·	·
COc1ccc(-c2cn3ccc4ccccc4c3n2)cc1	-2	2	-132	-334	-1	-196	-93	-227
CCOc1ccc2oc(C(=O)Nc3nccs3)c(C)c2c1	0	0	-163	-258	·	-173	-113	-207
CC1(C)CC(=O)C2=C(C1)NC1=C(C(=O)c3ccccc31)C2c1ccccc1 (stereo not given)	34	0	2	-20	-6	-10	·	·
O=C(OCC(F)(F)F)c1cccc(COc2ccc3ccccc3c2)c1	-1	0	-301	58*	1	77*	42	33*
O=C(c1ccco1)N1CCN(c2ncnc3c2[nH]c2ccccc23)CC1	·	·	·	36*	·	13	·	19
Cc1ccsc1/C=N/N=C/c1sccc1C	2	0	-111	-299	0	-173	-99	-230
CCOC(=O)c1c(NC(=O)c2c(-c3ccccc3)noc2C)sc(C)c1-c1ccccc1	7	0	-5	i	-1	-28	·	i
Cc1cc2nc(-c3ccc(NC(=O)C(C)C)cc3)oc2cc1C	0	2	-127	-405	0	-236	-151	-353
CC(C)(C)C(=O)/C(=C/c1ccncc1)n1cncn1	1	-1	1	37*	3	54*	31	42*
